Our source for the Activity and MIC values is ChEMBL document CHEMBL1151473, “Posaconazole activity against Candida glabrata after exposure to caspofungin or amphotericin B” (2008).

Molecules are shown by their SMILES. In brackets after ≈: the same amount, converted by molar mass. Activity calls are given as the source filed them. The calls are words filed in the database; no cut-off is given here. Where only a bound is given, the exact number is not on record here.

The test system of assay [1] is Nakaseomyces glabratus. The assay can be described thus: Antifungal activity against 2.44 x 10^8 CFU Candida glabrata isolate 4293 infected in CD1 mouse assessed as inhibition of regrowth in fungal burden in kidney at 1 mg/kg/day, ip administered from day 1 to day 2 followed by PEG-200 infusion from day 3 to day 6 post viral challenge measured on day 7 postinfection. Format: functional, organism-based. The essentials:
(§1)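 Male CD1 mice (25 g) made neutropenic with cyclophosphamide 200 mg/kg/day ip on days −4, +1 and +4 postinfection. Infected iv with C. glabrata 4293 in 0.2 ml. Treatment began 24 h postchallenge, with 1 mg/kg/day ip in 0.2 ml. Sacrifice on day 3 or day 7. Kidney pairs homogenized; diluted and undiluted aliquots plated on Sabouraud dextrose agar for CFU. Medians reported; 7–8 mice per group.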

The test system of assay [2] is Nakaseomyces glabratus. Description: Antifungal activity against Candida glabrata isolate 4293 after 48 hrs by broth microdilution method. Format: functional. A digest of the protocol: (§2)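 CLSI broth microdilution with final drug concentrations […], incubated at 35°C and read spectrophotometrically at 490 nm at 24 and 48 h. MIC is the first concentration giving 50% turbidity reduction versus control, or 90% for amphotericin B. Run in quintuplicate.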

In assay [3] the test system is Nakaseomyces glabratus. The assay can be described thus: Antifungal activity against 1.04 x 10^8 CFU Candida glabrata isolate 4293 infected in CD1 mouse assessed as inhibition of regrowth in fungal burden in kidney at 1 mg/kg/day, ip administered from day 1 to day 2 followed by PEG-200 infusion from day 3 to day 6 post viral challenge measured on day 7 postinfection. Format: functional, organism-based. The essentials: as §1

The test system of assay [4] is Candida parapsilosis. Description: Antifungal activity against Candida parapsilosis ATCC 22019 after 48 hrs by broth microdilution method. Particulars: Lodderomyces parapsilosis, ATCC 22019, 48 h. The format is functional. The essentials: as §2
The test system of assay [5] is Nakaseomyces glabratus. Description: Antifungal activity against 1.04 x 10^8 CFU Candida glabrata isolate 4293 infected in CD1 mouse assessed as reduction in viral count per kidney pair at 1 mg/kg/day, ip administered from day 1 to day 2 followed by PEG-200 infusion from day 3 to day 6 post viral challenge measured on day 7 postinfection relative to control. The format is functional, organism-based. A digest of the protocol: as §1

Assay [6] has as its system Nakaseomyces glabratus. Description: Antifungal activity against Candida glabrata isolate 4198 after 48 hrs by broth microdilution method. The format is functional. The essentials: as §2
Assay [7] concerns Nakaseomyces glabratus. The assay can be described thus: Antifungal activity against 2.44 x 10^8 CFU Candida glabrata isolate 4293 infected in CD1 mouse assessed as reduction in […] per kidney pair at 1 mg/kg/day, ip administered from day 1 to day 2 followed by PEG-200 infusion from day 3 to day 6 […] measured on day 7 postinfection relative to control. Format: functional, organism-based. A digest of the protocol:
as §1

The test system of assay [8] is Nakaseomyces glabratus. Description: Antifungal activity against 2.44 x 10^8 CFU Candida glabrata isolate 4293 infected in CD1 mouse assessed as reduction in fungal burden per kidney pair at 1 mg/kg/day, ip administered from day 1 to day 2 post viral challenge measured on day 3 postinfection. Format: functional, organism-based. The essentials:
as §1

The subject of assay [9] is Nakaseomyces glabratus. Description: Antifungal activity against Candida glabrata isolate 4205 after 48 hrs by broth microdilution method. Format: functional. As to conditions: isolate 4205, 48 h. The essentials: as §2
Assay [10] relates to Nakaseomyces glabratus. Description: Antifungal activity against 1.04 x 10^8 CFU Candida glabrata isolate 4293 infected in CD1 mouse assessed as inhibition of regrowth in fungal burden in kidney at 1 mg/kg/day, ip administered from day 1 to day 2 post viral challenge measured on day 7 postinfection. The format is functional, organism-based. A digest of the protocol: as §1

Assay [11] concerns Nakaseomyces glabratus. The assay can be described thus: Antifungal activity against 1.04 x 10^8 CFU Candida glabrata isolate 4293 infected in CD1 mouse assessed as reduction in fungal burden per kidney pair at 1 mg/kg/day, ip administered from day 1 to day 2 post viral challenge measured on day 3 postinfection. The format is functional, organism-based. The essentials: as §1

For assay [12], the system named is Nakaseomyces glabratus. The assay can be described thus: Antifungal activity against Candida glabrata isolate 4370 after 48 hrs by broth microdilution method. The format is functional. The essentials:
as §2

Assay [13] deals with Nakaseomyces glabratus. Description: Antifungal activity against 2.44 x 10^8 CFU Candida glabrata isolate 4293 infected in CD1 mouse assessed as inhibition of regrowth in fungal burden in kidney at 1 mg/kg/day, ip administered from day 1 to day 2 post viral challenge measured on day 7 postinfection. The format is functional, organism-based. The essentials:
as §1

Assay [14] has as its system Nakaseomyces glabratus. The assay can be described thus: Antifungal activity against Candida glabrata isolate 4370 after 24 hrs by broth microdilution method. The format is functional. A digest of the protocol:
as §2

For assay [15], the system named is Candida parapsilosis. Description: Antifungal activity against Candida parapsilosis ATCC 22019 after 24 hrs by broth microdilution method. Format: functional. Particulars: Lodderomyces parapsilosis, ATCC 22019, 24 h. The essentials:
(§3)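 CLSI broth microdilution, final drug concentrations 0.0078–8 µg/ml. Incubated at 35°C and read at 24 and 48 h by OD490. MIC is the first concentration giving 50% (azole, echinocandin) or 90% (polyene) less turbidity than the drug-free control. Quintuplicate.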

Assay [16] has as its system Nakaseomyces glabratus. The assay can be described thus: Antifungal activity against Candida glabrata isolate 4198 after 24 hrs by broth microdilution method. The format is functional. The essentials:
as §2

Assay [17] has as its system Nakaseomyces glabratus. The assay can be described thus: Antifungal activity against Candida glabrata isolate 4293 after 24 hrs by broth microdilution method. The format is functional. A digest of the protocol: as §3
Assay [18] deals with Nakaseomyces glabratus. The assay can be described thus: Antifungal activity against 1.04 x 10^8 CFU Candida glabrata isolate 4293 infected in CD1 mouse assessed as inhibition of regrowth in fungal burden in kidney at 1 mg/kg/day, ip administered from day 1 to day 2 post viral challenge measured on day 3 postinfection. Format: functional, organism-based. A digest of the protocol: as §1

Assay [19] deals with Nakaseomyces glabratus. The assay can be described thus: Antifungal activity against Candida glabrata isolate 4205 after 24 hrs by broth microdilution method. The format is functional. Particulars: isolate 4205, 24 h. The essentials:
as §2

For assay [20], the system named is Nakaseomyces glabratus. The assay can be described thus: Antifungal activity against 2.44 x 10^8 CFU Candida glabrata isolate 4293 infected in CD1 mouse assessed as inhibition of regrowth in fungal burden in kidney at 1 mg/kg/day, ip administered from day 1 to day 2 post viral challenge measured on day 3 postinfection. The format is functional, organism-based. The essentials:
as §1

`C[C@@H]1[C@H](O)[C@@H](C)/C=C/C=C/C=C/C=C/C=C/C=C/C=C/[C@H](O[C@@H]2O[C@H](C)[C@@H](O)[C@H](N)[C@@H]2O)C[C@@H]2O[C@](O)(C[C@@H](O)C[C@@H](O)[C@H](O)CC[C@@H](O)C[C@@H](O)CC(=O)O[C@H]1C)C[C@H](O)[C@H]2C(=O)O` [AMPHOTERICIN B]: the outcome in [1], in assay [3], in assay [8], in assay [10], in assay [11] and in [13] was inactive. Besides, the MIC stood at 0.5 µg/mL (≈ 0.541 µM) in assay [2]; 1 µg/mL (≈ 1.08 µM) in [4]; 0.5 µg/mL (≈ 0.541 µM) in assay [6]; 0.5 µg/mL (≈ 0.541 µM) in assay [9]; 1 µg/mL (≈ 1.08 µM) in assay [12]. The result in assay [5] and in [7] was Active.
For `CC[C@H](C)C[C@H](C)CCCCCCCCC(=O)N[C@H]1C[C@@H](O)[C@@H](NCCN)NC(=O)[C@@H]2[C@@H](O)CCN2C(=O)[C@H]([C@H](O)CCN)NC(=O)[C@H]([C@H](O)[C@@H](O)c2ccc(O)cc2)NC(=O)[C@@H]2C[C@@H](O)CN2C(=O)[C@H]([C@@H](C)O)NC1=O` [CASPOFUNGIN], the MIC was 0.125 µg/mL (≈ 0.114 µM) in [14]; 0.25 µg/mL (≈ 0.229 µM) in assay [15]; 0.25 µg/mL (≈ 0.229 µM) in assay [16]; no more than 0.03 µg/mL in assay [17]; 0.25 µg/mL (≈ 0.229 µM) in assay [19]. Further, the outcome in assay [5], in [7], in [18], in assay [10], in [20] and in [13] was Active. Besides, the outcome in assay [8] and in assay [11] was inactive.
